Results gathered from unrelated publications.
Compare with care: the assays were run in different laboratories.
Target: Tyrosine-protein kinase Blk (BLK, Homo sapiens, UniProt P51451)

| Structure (SMILES) | effect on | action | method | tested at | endpoint | value |
| --- | --- | --- | --- | --- | --- | --- |
| COc1cc2ncnc(Nc3ccc(F)c(Cl)c3)c2cc1OCCCN1CCOCC1 | cell-free assay |  |  | 0.5 µM | remaining signal | 87.7% |
| N#Cc1ccc(Nc2ccc3[nH]c(=O)[nH]c3c2)c(Cl)c1 | cell-free assay |  | competition with immobilised ligand | 1 µM | remaining binding | 97% |
| CC(C)(C)c1nc(-c2cccc(NS(=O)(=O)c3c(F)cccc3F)c2F)c(-c2ccnc(N)n2)s1 | enzyme activity | inhibitor | radiometric | 1 µM | remaining activity | 29% |
| CCC(=O)N[C@@H]1CC[C@H](C(=O)N(C)c2ccc(-c3nc4ccccc4o3)cc2)C1 | cell-free assay |  | competition with immobilised ligand | 1 µM | remaining binding | 100% |
| O=C(Nc1cnn(-c2csc(C(=O)NC3COC3)c2)c1)Nc1ccccc1Cl | enzyme activity | inhibitor |  | 5 µM | remaining activity | 79.2% |
| COc1ccc2cc(OCC3(C(=O)O)CN(C(=O)c4ccc(F)cc4)C3)ccc2c1 | cell-free assay |  | competition with immobilised ligand | 1 µM | remaining binding | 93% |
| CC(C)(O)[C@H]1CC[C@H](Nc2ccc3ncc(-c4cccc(C(F)(F)F)c4)n3n2)CC1 | enzyme activity | inhibitor |  | 1 µM | remaining activity | 37.5% |
| Cc1ccc(NC(=O)c2ccc(C)c(C(F)(F)F)c2)cc1C#Cc1nn(C2CCC(O)CC2)c2ncnc(N)c12 (centres unmarked) | cell-free assay |  |  | 10 µM | remaining signal | 0% |
| O=c1cc(-c2cccc3c2Sc2ccccc2S3)oc(N2CCOCC2)c1 | enzyme activity | inhibitor |  | 0.5 µM | remaining activity | 96.2% |
| CN(C(=O)c1ccccc1)c1cc(N(C)c2ccc3c(c2)CCc2ccc(C(=O)NCCN4CCOCC4)cc2C3=O)ccc1F | cell-free assay |  | competition with immobilised ligand | 1 µM | remaining binding | 100% |
| CCN(CC)c1ccc(C2=NNC(=O)CC2C)cc1[N+](=O)[O-] (centres unmarked) | enzyme activity | inhibitor |  | 10 µM | remaining activity | 110% |
| O=C(Nc1cccnn1)N1CC(C/C=C/c2cncc(Oc3ccc(C(F)(F)F)cn3)n2)C1 | cell-free assay |  | competition with immobilised ligand | 1 µM | remaining binding | 65% |
| Cc1cnc(NC2CCOCC2)nc1-n1cnc(C(=O)NC(CN)c2cc(F)cc(Cl)c2)c1 (centres unmarked) | enzyme activity | inhibitor | radiometric | 1 µM | remaining activity | 112% |
| CC/C(=N\NC(=O)NCc1cccc(O)c1)c1ccc(O)c(C)c1O | enzyme activity | inhibitor |  | 0.1 µM | inhibition | 6% |
| O=C1NC(=O)c2cc(Nc3ccc(F)cc3)c(Nc3ccc(F)cc3)cc21 | cell-free assay |  |  | 0.5 µM | remaining signal | 94.3% |
| COc1cc2ncnc(Nc3ccc(Oc4ccccc4)cc3C)c2cc1OC | enzyme activity | inhibitor |  | 1 µM | inhibition | 85% |
| Cc1ccc(C(=O)Nc2ccc(CN3CCN(C)CC3)c(C(F)(F)F)c2)cc1C#Cc1cnc2cccnn12 | enzyme activity |  |  | 23.5 nM | remaining activity | 1.2% |
